Compound activity deposited in PubChem BioAssay by several laboratories.
Sampled rows, rich in hits. Any-hit rate of the full collection: about 4.1%.
KCNQ1 block = inhibitors of human KCNQ1 channel, primary screen, cell-based, thallium flux, high-throughput; B-score at 10 µM; CHO-K1 KCNQ1, FluxOR thallium flux fluorescence; stronger effect = higher value; 1.3% of 310,000 active;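 active means compounds whose thallium flux B-score, printed positive for inhibition, exceeds three library SD while starting fluorescence stays within three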;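 further: channel opened by potassium depolarization with thallium stimulus after 20 min compound exposure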
KCNQ1 pot = potentiators or activators of KCNQ1 channel, primary screen, cell-based, thallium flux, high-throughput; CHO-K1 KCNQ1, thallium flux FluxOR fluorescence; stronger effect = higher value; Potassium voltage-gated channel subfamily KQT member 1 (Homo sapiens), P51787; AID 2648, 2010; 0.35% of 310,000 active; B-score at 10 µM;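 active means fluorescence ratio B-score, a plate-corrected score, at least three library SD, with initial intensity B-score within 5 SD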
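Medium – assay buffer, equal DMSO in all wells · Material – CHO-K1 cell line with stable KCNQ1 potassium channel expression · Signal – kinetic FluxOR thallium fluorescence, 10-s 1-Hz baseline, 110-s post-stimulus read · Compound – single concentration per compound, DMSO matched to controls · Schedule – 37 °C overnight plating, 90-min dark dye load, 20-min compound pretreatment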
hERG rescue = hERG rescue from dofetilide block, primary screen, cell-based, CHO-hERG, FluxOR thallium flux, dofetilide IC70. dofetilide IC70 present. activation (rescue from dofetilide block), less the hit threshold, % at 10 µM. 0.51% of 310,000 active. AID 1511, 2009;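 active means activation above the mean of controls blocked by dofetilide plus 5 SD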;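 further: thallium influx through hERG after potassium depolarization seen as dye fluorescence rise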
KCNK3 block = human KCNK3 channel inhibitors, primary screen, CHO cells, FluxOR thallium flux, B-score; Potassium channel subfamily K member 3 (Homo sapiens), O14649; 0.84% of 340,000 active; FluxOR fluorescence; stronger effect = lower value; B-score at 10 µM;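 active means B-score under library mean minus 4 SD, starting fluorescence ratio at most library mean plus 5 SD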;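 further: more negative B-score means stronger inhibition of thallium flux through KCNK3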
Target sequence (O14649 whole entry, looked up): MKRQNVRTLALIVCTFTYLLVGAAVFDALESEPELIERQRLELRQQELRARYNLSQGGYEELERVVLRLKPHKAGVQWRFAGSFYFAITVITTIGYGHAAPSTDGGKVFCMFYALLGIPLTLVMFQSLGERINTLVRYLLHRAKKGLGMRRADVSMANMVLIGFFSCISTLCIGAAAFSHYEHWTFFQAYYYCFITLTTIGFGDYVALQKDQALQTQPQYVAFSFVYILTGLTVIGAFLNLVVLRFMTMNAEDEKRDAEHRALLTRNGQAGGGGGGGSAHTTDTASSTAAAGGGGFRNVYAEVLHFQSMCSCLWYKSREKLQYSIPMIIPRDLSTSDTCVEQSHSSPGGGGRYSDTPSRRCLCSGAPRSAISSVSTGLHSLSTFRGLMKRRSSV
KCNK9 inh = KCNK9 potassium channel inhibitors, primary screen, HEK293 cells, thallium flux; 1.2% of 310,000 active; B-score at 10 µM; FluxOR thallium flux fluorescence; stronger effect = lower value;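 active means ratio B-score over 3 SD below the library mean, with starting fluorescence within 5 SD of its mean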;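 further: negative B-score means less thallium flux so channel inhibition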
KCC2 mod = KCC2 cotransporter modulators, thallium flux, primary screen, cell-based, HEK293 KCC2, FluoZin-2 fluorescence, MLSMR; 2.2% of 190,000 active; B-score of Tl+ flux slope (higher = more flux/activation; lower = inhibition) at 10 µM; AID 1456, 2008; Solute carrier family 12 member 5 (Homo sapiens), Q9H2X9; KCC2 cells, thallium flux FluoZin-2 fluorescence;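 active means thallium flux slope and its plate-corrected score both differing from the plate sample mean at a set confidence after two filtering rounds, in either direction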;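 further: slope of fluorescence scaled to starting intensity during 10 to 20 s after thallium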
KCNK9 inh conf = KCNK9 potassium channel inhibitors, confirmation, HEK293 cells, thallium flux, duplicate. shares compounds with KCNK9 inh. FluxOR thallium flux fluorescence. inhibition, % at 10 µM. 43% of 4,900 active;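 active means thallium signal inhibited by more than 5 SD of the compound-free buffer control wells, on both duplicate plates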;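 further: 0% = assay buffer control wells without compound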
Kir21 sel = mouse Kir2.1 channel inhibition, confirmation, selectivity assay for KCNK9 modulator project, cell-based, HEK293, thallium flux | shares compounds with KCNK9 inh | Kir2.1 cells, FluxOR thallium flux fluorescence | inhibition, % at 10 µM | 4% of 4,900 active | AID 492993, 2010;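 active means thallium signal drop more than 5 SD beyond the mean of the no-compound control wells, seen in both duplicate plates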;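 further: signal is fluorescence rise after thallium addition divided by baseline fluorescence; plate controls were assay buffer only for no effect and full block by chlorpromazine control for full effect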
HEK293 Tl ctr = thallium flux in non-induced HEK293 cells, confirmation, counter-screen for KCNK9 inhibitor project, cell-based, second counter screen, non-induced KCNK9-HEK293; shares compounds with KCNK9 inh; FluxOR thallium flux; inhibition, % at 10 µM; 40% of 4,900 active; AID 492997, 2010;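 active means thallium signal drop beyond 5 SD of the untreated control mean, on both duplicate plates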;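 further: plate controls were buffer only IC0 wells for no effect and SID17386958 at its maximal inhibitory level for full effect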
* hit, by the source's call.

For CN(C(=S)Nc1ccc(Oc2ccccc2)cc1)C1CCCCC1 the results were KCNQ1 block inactive, KCNQ1 pot inactive, hERG rescue -7, KCNK3 block inactive, KCNK9 inh inactive, KCC2 mod -2.9, KCNK9 inh conf inactive, Kir21 sel inactive and HEK293 Tl ctr inactive.
Screening O=C1/C(=C\c2ccc(Br)o2)SC(=Nc2ccccc2)N1c1ccccc1 returned KCNQ1 block inactive, KCNQ1 pot inactive, hERG rescue -11, KCNK3 block inactive, KCNK9 inh -8.4*, KCC2 mod -0.32, KCNK9 inh conf inactive, Kir21 sel inactive and HEK293 Tl ctr 37%*.
Screening Cc1nn(-c2ccccc2)c(Cl)c1/C=N/NC(=O)OC(C)(C)C returned KCNQ1 block inactive, KCNQ1 pot inactive, hERG rescue -9, KCNK3 block inactive, KCNK9 inh -11*, KCC2 mod -0.39, KCNK9 inh conf 49%*, Kir21 sel inactive and HEK293 Tl ctr inactive.
`O=C(CN(c1cccc(C(F)(F)F)c1)S(=O)(=O)c1ccc(Cl)c([N+](=O)[O-])c1)NCc1ccccc1Cl` gave KCNQ1 block inactive, KCNQ1 pot inactive, hERG rescue -8, KCNK3 block inactive, KCNK9 inh -8.3*, KCC2 mod -0.043, KCNK9 inh conf 42%*, Kir21 sel inactive and HEK293 Tl ctr 36%*.
For COc1ccc(CNC(=O)COC(=O)c2ccc3ncsc3c2)cc1OC the results were KCNK3 block inactive.
CCCCCOc1ccc(C(=O)NC(C(=O)O)C(C)C)cc1 (stereo not drawn) was read as KCNQ1 block inactive, KCNQ1 pot inactive, hERG rescue -8, KCNK3 block inactive, KCNK9 inh inactive and KCC2 mod -0.17.
Cc1noc(NC(=O)c2ccc(Cl)cc2)c1Cl was read as KCNQ1 block inactive, KCNQ1 pot inactive, hERG rescue -5, KCNK3 block inactive, KCNK9 inh inactive and KCC2 mod 0.44.
For O=C(NC1CCCCC1)N(Cc1cc2cc3c(cc2[nH]c1=O)OCCO3)C1CCCCC1 the results were KCNQ1 block inactive, KCNQ1 pot inactive, hERG rescue -8, KCNK3 block inactive and KCNK9 inh inactive.
For O=[N+]([O-])c1ccc(C(=S)N2CCC(Cc3ccccc3)CC2)cc1 the results were KCNQ1 block inactive, KCNQ1 pot inactive, hERG rescue -7, KCNK3 block inactive, KCNK9 inh -13*, KCC2 mod -1.2, KCNK9 inh conf inactive, Kir21 sel inactive and HEK293 Tl ctr inactive.
For Cc1cccc(OC2(c3ccccc3)OC(=O)c3ccccc32)c1C (stereo not drawn) the results were KCNQ1 block inactive, KCNQ1 pot inactive, hERG rescue -11, KCNK3 block inactive, KCNK9 inh -13*, KCC2 mod -0.88, KCNK9 inh conf 52%*, Kir21 sel inactive and HEK293 Tl ctr 42%*.
Screening COc1ccc(OC)c(NC(=S)N(CCc2c(C)[nH]c3ccccc23)Cc2cccs2)c1 returned KCNQ1 block inactive, KCNQ1 pot inactive, hERG rescue -8, KCNK3 block inactive, KCNK9 inh -9.1*, KCC2 mod -0.21, KCNK9 inh conf 32%*, Kir21 sel inactive and HEK293 Tl ctr 31%*.
CCOc1cc(/C=N/NC(=O)c2cc(-c3cccc(OC)c3)nc3ccccc23)ccc1O was read as KCNQ1 block inactive, KCNQ1 pot inactive, hERG rescue -12, KCNK3 block inactive and KCNK9 inh inactive.
`Cc1[nH]n(C2=NCCS2)c(=O)c1N=Nc1ccccc1` gave KCNQ1 block inactive, KCNQ1 pot inactive, hERG rescue -16, KCNK3 block inactive, KCNK9 inh -12*, KCC2 mod 0.66, KCNK9 inh conf inactive, Kir21 sel inactive and HEK293 Tl ctr 32%*.
CCC1Oc2ccc(C)cc2N(CC(=O)N2CCN(c3ccc(F)cc3)CC2)C1=O (stereo not drawn) was read as KCNQ1 block inactive, KCNQ1 pot inactive, hERG rescue -6, KCNK9 inh inactive and KCC2 mod -2.4.
For CCOc1ccc(Br)cc1CC(=O)O the results were KCNQ1 block inactive, KCNQ1 pot inactive, hERG rescue -7, KCNK3 block inactive, KCNK9 inh inactive and KCC2 mod -0.016.
`CCCOc1ccccc1N/C(=N/c1nc(C)cc(C)n1)NC(=O)COc1ccc(OC)cc1` gave KCNQ1 block 10*, KCNQ1 pot inactive, hERG rescue -15, KCNK3 block inactive, KCNK9 inh -27*, KCNK9 inh conf 77%*, Kir21 sel inactive and HEK293 Tl ctr 41%*.
`COc1ccc(CNCC(O)(c2ccc(Cl)cc2)c2ccc(Cl)cc2)cc1OC` gave KCNQ1 block inactive, KCNQ1 pot inactive, hERG rescue -19, KCNK3 block inactive and KCNK9 inh inactive.
Screening CC1Cc2ccccc2N1C(=O)C1CCCN(S(=O)(=O)c2cccc3nsnc23)C1 (stereo not drawn) returned KCNQ1 block inactive, KCNQ1 pot inactive, hERG rescue -10, KCNK3 block inactive, KCNK9 inh inactive, KCC2 mod -0.11, KCNK9 inh conf inactive, Kir21 sel inactive and HEK293 Tl ctr inactive.
CN(C)c1ccc(C(=O)Nc2nc3c(s2)CCCC3)cc1 was read as KCNQ1 block inactive, KCNQ1 pot inactive, hERG rescue -18, KCNK3 block inactive, KCNK9 inh inactive and KCC2 mod -0.76.
`O=C(NC12CC3CC(CC(C3)C1)C2)c1ccc(-c2ccccc2Cl)o1` gave KCNQ1 block inactive, KCNQ1 pot inactive, hERG rescue -5, KCNK3 block inactive, KCNK9 inh inactive, KCC2 mod 0.25, KCNK9 inh conf inactive, Kir21 sel inactive and HEK293 Tl ctr inactive.
Screening Cc1cc(OCc2cc(C(=O)N(C)CCOc3ccccc3)no2)cc(C)c1Cl returned KCNQ1 block inactive, KCNQ1 pot inactive, hERG rescue -6, KCNK3 block inactive, KCNK9 inh inactive, KCNK9 inh conf inactive, Kir21 sel inactive and HEK293 Tl ctr inactive.
